Laboratory results published in ChEMBL document CHEMBL1687920, “Structure-based discovery of inhibitors of microsomal prostaglandin E2 synthase-1, 5-lipoxygenase and 5-lipoxygenase-activating protein: promising hits for the development of new anti-inflammatory agents” (J Med Chem, 2011).

Key:
[1] = biological target: T1, Polyunsaturated fatty acid 5-lipoxygenase (Homo sapiens) (UniProt P09917); test: Inhibition of 5-lipoxygenase in human neutrophils assessed as residual activity at 10 uM; values are per cent of control
T1 sequence (whole entry): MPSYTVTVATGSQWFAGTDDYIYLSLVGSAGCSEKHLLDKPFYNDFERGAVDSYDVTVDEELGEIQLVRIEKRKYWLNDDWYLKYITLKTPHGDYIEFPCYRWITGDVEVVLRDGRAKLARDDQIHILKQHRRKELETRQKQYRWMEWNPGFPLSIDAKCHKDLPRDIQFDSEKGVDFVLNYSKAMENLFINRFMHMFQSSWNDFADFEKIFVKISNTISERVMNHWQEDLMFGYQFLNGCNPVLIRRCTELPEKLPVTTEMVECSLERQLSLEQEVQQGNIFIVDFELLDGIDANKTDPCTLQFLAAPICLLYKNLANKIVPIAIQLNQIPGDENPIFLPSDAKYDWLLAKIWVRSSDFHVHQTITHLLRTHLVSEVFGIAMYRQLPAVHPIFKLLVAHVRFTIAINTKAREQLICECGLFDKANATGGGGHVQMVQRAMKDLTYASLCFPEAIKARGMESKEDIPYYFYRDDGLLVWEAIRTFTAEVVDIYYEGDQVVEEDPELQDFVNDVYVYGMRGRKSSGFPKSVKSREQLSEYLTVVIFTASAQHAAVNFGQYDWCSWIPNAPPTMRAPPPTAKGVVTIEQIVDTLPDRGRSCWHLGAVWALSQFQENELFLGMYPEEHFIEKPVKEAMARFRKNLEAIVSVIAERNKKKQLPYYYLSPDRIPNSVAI

[2] = biological target: T1, Polyunsaturated fatty acid 5-lipoxygenase (Homo sapiens); test: Inhibition of human recombinant 5-lipoxygenase expressed in Escherichia coli MV1190 assessed as residual activity at 10 uM by cell free assay; values are per cent of control
[3] = biological target: T2, Polyunsaturated fatty acid 5-lipoxygenase (Homo sapiens, UniProt P09917); test: Inhibition of 5-lipoxygenase in human neutrophils
T2 sequence (P09917 whole entry): T1 sequence (whole entry)
Outline: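 Human neutrophils stimulated with ionophore A23187 to probe FLAP-dependent 5-LO product formation. Compounds in DMSO (vehicle 0.3% v/v) screened at 30 μM and tested in concentration-response. A FLAP inhibitor served as control. n = 4-5 for the curves.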

[4] = biological target: T2, Polyunsaturated fatty acid 5-lipoxygenase; test: Inhibition of human recombinant 5-lipoxygenase expressed in Escherichia coli MV1190 by cell free assay
Outline: (§1)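 Cell-free activity assay with isolated human recombinant 5-LO. Compounds screened at 30 μM in DMSO, with 0.3% v/v DMSO as vehicle and BWA4C as positive control. IC50 taken from concentration-response curves. Means ± SE, n = 4-5.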

[5] = biological target: Prostaglandin E synthase / mPGES-1 (Homo sapiens) (UniProt O14684); test: Inhibition of Prostaglandin E2 synthase-1 in IL1-beta stimulated microsomal fraction of human A549 cell assessed as residual activity at 30 uM; conditions: Microsome
[6] = biological target: T1, Polyunsaturated fatty acid 5-lipoxygenase (Homo sapiens); test: Inhibition of human recombinant 5-lipoxygenase expressed in Escherichia coli MV1190 assessed as residual activity at 30 uM by cell free assay
Outline: as §1

[7] = biological target: T1, Polyunsaturated fatty acid 5-lipoxygenase (Homo sapiens); test: Inhibition of 5-lipoxygenase in human neutrophils assessed as residual activity at 30 uM; values are per cent of control

Sequence of Prostaglandin E synthase / mPGES-1 (Homo sapiens) (O14684 whole entry, looked up): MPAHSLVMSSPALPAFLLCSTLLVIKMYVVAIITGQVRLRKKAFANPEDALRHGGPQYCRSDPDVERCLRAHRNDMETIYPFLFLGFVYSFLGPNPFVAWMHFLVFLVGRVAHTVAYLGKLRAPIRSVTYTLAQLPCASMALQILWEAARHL

SMILES | residual activity [1] | residual activity [2] | IC50 [3] | IC50 [4] | remaining activity [5] | remaining activity [6] | residual activity [7]
O=C(O)c1ccc(S(=O)(=O)n2cc(-c3ccc(-c4ccccc4COc4cccc5ccccc45)cc3)nn2)cc1 | 3.5% | 13.6% | 0.6 µM | 0.8 µM | 59.8% |  | 
Cc1ccccc1CCn1cc(-c2ccc(-c3ccc(N)cc3)cc2)nn1 | 22% |  | 1.7 µM | > 30 µM | 98.2% | 60.7% | 
O=C(OCc1cn(CSc2ccccc2)nn1)c1ccccc1 |  |  | 9.3 µM | > 30 µM | 76.1% | 80.8% | 14.6%
O=Cc1ccc(-c2c(Cc3ccccc3)nnn2CSc2ccccc2)cc1 | 17.3% |  | 6 µM | > 30 µM | 72.1% | 57.3% | 
Cc1ccccc1CCn1cc(-c2ccc(-c3ccccc3COc3cccc4ccccc34)cc2)nn1 |  |  | > 30 µM | > 30 µM | 90% | 78.4% | 84.5%
Cc1ccccc1CCn1cc(-c2ccc(-c3ccccc3COc3cc(C(F)(F)F)ccc3Cl)cc2)nn1 |  |  | > 30 µM | > 30 µM | 87.9% | 82.5% | 92.1%
FC(F)(F)c1ccc(Cl)c(OCc2ccccc2-c2ccc(-c3cn(CCCc4ccccc4)nn3)cc2)c1 |  |  | > 30 µM | 8.8 µM | 91.9% | 10.1% | 52.7%
O=C(O)c1ccc(Cn2cc(-c3ccc(-c4ccccc4)cc3)nn2)c([N+](=O)[O-])c1 |  |  | 9.2 µM | 6.7 µM | 12% | 20% | 20.1%
Oc1ccc(-c2ccc(-c3cn(CSc4ccccc4)nn3)cc2)cc1 | 34.8% |  | 0.9 µM | > 30 µM | 89% | 62.3% | 
c1ccc(CCCn2cc(-c3ccc(-c4ccc(Oc5ccccc5)cc4)cc3)nn2)cc1 |  |  | > 30 µM | > 30 µM | 88.7% | 59.2% | 70.1%
c1ccc(CCCn2cc(-c3ccc(-c4ccccc4COc4cccc5ccccc45)cc3)nn2)cc1 |  |  | > 30 µM | > 30 µM | 96.8% | 77.4% | 79.9%
c1ccc(CCCn2cc(-c3ccc(-c4cc5ccccc5c5ccccc45)cc3)nn2)cc1 |  |  | > 30 µM | > 30 µM | 78.2% | 82.9% | 85.7%
Oc1ccc(-c2ccc(-c3cn(CCCc4ccccc4)nn3)cc2)cc1 |  |  | > 30 µM | > 30 µM | 73.6% | 58.4% | 70.2%
Oc1cccc(-c2ccc(-c3cn(CSc4ccccc4)nn3)cc2)c1 | 1.1% |  | 0.4 µM | 27 µM | 60.1% | 48.8% | 
CN(C)c1cccc2c(S(=O)(=O)Nc3ccc(-c4ccc(-c5cn(CCCc6ccccc6)nn5)cc4)cc3)cccc12 | 21.2% |  | 2.8 µM | 4.1 µM | 85% | 5.1% | 
